Assay outcomes: PubChem BioAssay, Johns Hopkins Ion Channel Center
KCNK9 inh = human KCNK9 channel inhibition; HEK293 KCNK9, FluxOR thallium flux fluorescence; stronger effect = lower value; hit rate 1.2% among 310,000; B-score at 10 µM;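 active means ratio B-score over 3 SD below the library mean, with starting fluorescence within 5 SD of its mean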;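 further: negative B-score means less thallium flux so channel inhibition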
KCNQ1 act = potentiators or activators of human KCNQ1 potassium channel; hit rate 0.35% among 310,000; CHO-K1 KCNQ1, thallium flux FluxOR fluorescence; stronger effect = higher value; B-score at 10 µM;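 active means fluorescence ratio B-score, a plate-corrected score, at least three library SD, with initial intensity B-score within 5 SD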
Target sequence (P51787 whole entry, looked up): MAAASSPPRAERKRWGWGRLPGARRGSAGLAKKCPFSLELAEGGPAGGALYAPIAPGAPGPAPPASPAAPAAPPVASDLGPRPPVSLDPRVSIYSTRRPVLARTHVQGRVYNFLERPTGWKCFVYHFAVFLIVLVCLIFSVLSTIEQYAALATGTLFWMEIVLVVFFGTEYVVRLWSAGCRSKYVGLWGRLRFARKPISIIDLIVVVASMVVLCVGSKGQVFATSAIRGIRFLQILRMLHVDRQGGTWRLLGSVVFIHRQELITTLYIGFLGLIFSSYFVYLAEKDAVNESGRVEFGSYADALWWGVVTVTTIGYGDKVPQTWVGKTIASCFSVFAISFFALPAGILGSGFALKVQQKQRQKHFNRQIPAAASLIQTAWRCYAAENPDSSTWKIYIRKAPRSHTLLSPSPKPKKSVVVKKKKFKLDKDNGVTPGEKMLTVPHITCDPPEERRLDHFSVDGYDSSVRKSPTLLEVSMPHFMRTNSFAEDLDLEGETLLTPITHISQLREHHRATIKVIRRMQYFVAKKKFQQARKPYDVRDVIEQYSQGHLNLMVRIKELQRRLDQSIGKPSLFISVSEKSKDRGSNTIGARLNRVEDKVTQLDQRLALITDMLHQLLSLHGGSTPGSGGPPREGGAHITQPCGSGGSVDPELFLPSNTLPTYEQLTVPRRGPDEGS
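Schedule – 37 °C overnight plating, 90-min dark dye load, 20-min compound pretreatment · System – stable KCNQ1 CHO-K1 line · Probe or stimulus – thallium- and potassium-containing depolarizing buffer · Measured by – kinetic FluxOR fluorescence, 10 s baseline plus 110 s post-stimulus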
hERG protect = compounds protecting human hERG from proarrhythmic drug block; Q12809; CHO-hERG, FluxOR thallium flux, dofetilide IC70 present; activation (rescue from dofetilide block), less the hit threshold, % at 10 µM; hit rate 0.51% among 310,000; AID 1511;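 active means activation above the mean of controls blocked by dofetilide plus 5 SD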;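 further: thallium influx through hERG after potassium depolarization seen as dye fluorescence rise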
KCNQ1 block = inhibitors of human KCNQ1 potassium channel; P51787; CHO-K1 KCNQ1, FluxOR thallium flux fluorescence; stronger effect = higher value; B-score at 10 µM; hit rate 1.3% among 310,000; AID 2642;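 active means compounds whose thallium flux B-score, printed positive for inhibition, exceeds three library SD while starting fluorescence stays within three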;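 further: channel opened by potassium depolarization with thallium stimulus after 20 min compound exposure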
KCNK3 inh = human KCNK3 channel inhibition, primary screen | O14649 | CHO-KCNK3 thallium flux, FluxOR fluorescence; stronger effect = lower value | B-score at 10 µM | hit rate 0.84% among 340,000;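 active means B-score under library mean minus 4 SD, starting fluorescence ratio at most library mean plus 5 SD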;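 further: more negative B-score means stronger inhibition of thallium flux through KCNK3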
Kir21 block = inhibitors of mouse Kir2.1 inward-rectifier potassium channel. P35561. HEK293-Kir2.1, FluxOR thallium flux fluorescence; stronger effect = lower value. B-score at 10 µM. hit rate 0.85% among 310,000. AID 1672;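 active means fluorescence ratio B-score at or below minus 3 SD of library scores, with starting-brightness B-score within 2 SD, cut at about -4.2 in these data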;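 further: channel flux triggered by added potassium and thallium sulfate stimulus; B-score of peak minus minimum fluorescence over baseline after thallium stimulus; more negative B-score means stronger Kir2.1 block with less thallium influx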
KCNK9 block conf = confirmation of human KCNK9 potassium channel inhibitors | inhibition, % at 10 µM | shares compounds with KCNK9 inh | hit rate 43% among 4,900 | AID 492992 | HEK293 KCNK9 cells, FluxOR thallium flux fluorescence;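 active means thallium signal inhibited by more than 5 SD of the compound-free buffer control wells, on both duplicate plates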
Kir21 sel = tests whether KCNK9 modulators also affect mouse Kir2.1; AID 492993; shares compounds with KCNK9 inh; Kir2.1 cells, FluxOR thallium flux fluorescence; hit rate 4% among 4,900; inhibition, % at 10 µM;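 active means thallium signal drop more than 5 SD beyond the mean of the no-compound control wells, seen in both duplicate plates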;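 further: signal is fluorescence rise after thallium addition divided by baseline fluorescence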
KCNK9 uninduced = non-induced cell nonspecific activity of KCNK9 modulators; shares compounds with KCNK9 inh; non-induced KCNK9-HEK293, FluxOR thallium flux; inhibition, % at 10 µM; hit rate 40% among 4,900;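 active means thallium signal drop beyond 5 SD of the untreated control mean, on both duplicate plates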
KCNK3 inh conf = confirmation of human KCNK3 two-pore domain potassium channel inhibitors | shares compounds with KCNK3 inh | hit rate 99% among 2,400 | AID 651638 | CHO-KCNK3 thallium flux, FluxOR fluorescence; 0% buffer, 100% carvedilol maximal block | ratio percent of control, % at 10 µM;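 active means ratio percent of control, averaged over triplicates, above buffer control mean plus 5 SD, cut at about 64% in these data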;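 further: ratio is the fluorescence rise from min to max over baseline after thallium stimulus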
KCNK3 uninduced = counter-screen for KCNK3 inhibitors: effect in non-induced cells | shares compounds with KCNK3 inh | non-induced KCNK3 parental cells, FluxOR thallium flux; stronger effect = lower value | thallium flux ratio (lower = more inhibition) at 10 µM | hit rate 40% among 2,400;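 active means thallium flux ratio, averaged over three wells, more than 5 SD below the buffer control mean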;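 further: host cells are CHO cells without KCNK3 induction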
Large screens that a line does not name were inactive (follow-up assays come after a bar, where shown). A selection: hits, their analogues and other compounds. The true share with any hit is near 3.8%.

CCOc1ccc(S(=O)(=O)N2CCC(C(=O)NCC3CCCO3)CC2)cc1C (stereo not given)	none
COc1ccc(-c2ccc(SCC(=O)c3ccc(F)cc3)nn2)cc1OC	KCNK9 inh -15, KCNK3 inh -9.8 | KCNK9 block conf 64% | Kir21 sel inactive | KCNK9 uninduced inactive | KCNK3 inh conf 118 | KCNK3 uninduced inactive
CC1(C(=O)Nc2cccc(C(F)(F)F)c2)CO1 (stereo not given)	none (no result: KCNK3 inh)
Cc1cc(C(=O)CSc2nn3c(=O)c(C(C)(C)C)nnc3s2)c(C)n1C1CC1	none | KCNK9 block conf inactive | Kir21 sel inactive | KCNK9 uninduced inactive
Cn1ccc2cc(NC(=O)Nc3cccnc3)ccc21	none
Cc1ccc(S(=O)(=O)N(C)C)cc1NC(=O)CSc1nnnn1-c1ccc(O)cc1	KCNK9 inh -14, KCNK3 inh -9.8 | KCNK9 block conf 42% | Kir21 sel inactive | KCNK9 uninduced 26% | KCNK3 inh conf 106 | KCNK3 uninduced inactive
CCOc1ccc(OCCSc2nnnn2C2CCCCC2)cc1	KCNK9 inh -14, KCNK3 inh -12 | KCNK9 block conf 68% | Kir21 sel inactive | KCNK9 uninduced 44% | KCNK3 inh conf 118 | KCNK3 uninduced 0.16
CC(C)(C)c1cc(CCC(=O)NN)cc(C(C)(C)C)c1O	none
CC1CCCCC1NC(=O)c1cccc(S(=O)(=O)N2CCN(Cc3ccccc3)CC2)c1 (stereo not given)	none | KCNK9 block conf inactive | Kir21 sel inactive | KCNK9 uninduced inactive
Cc1cc(C)n(-c2nc3ccccc3c(=O)n2OCC#N)n1	none
CC(C)c1ccccc1NC(=O)c1cccc(NC(=O)c2ccccc2)c1	KCNK9 inh -10, KCNK3 inh -10 | KCNK9 block conf 40% | Kir21 sel inactive | KCNK9 uninduced inactive | KCNK3 inh conf 106 | KCNK3 uninduced inactive
Cc1ccc(NC2CCCN(C(=O)c3ccc4[nH]ccc4c3)C2)cc1C (stereo not given)	none | KCNK9 block conf inactive | Kir21 sel inactive | KCNK9 uninduced inactive
O=C(O)/C=C/c1cn(-c2ccccc2)nc1-c1cccc([N+](=O)[O-])c1	none
Cc1ccc(NC(=O)CN(c2ccc(Cl)cc2)S(=O)(=O)c2cc([N+](=O)[O-])ccc2Cl)c(C)c1	KCNK9 inh -13.6, KCNK3 inh -14.9 | KCNK9 block conf 62.5% | Kir21 sel inactive | KCNK9 uninduced 36.5% | KCNK3 inh conf 115.3 | KCNK3 uninduced inactive
CC1CCC2(CC1)NC(=O)N(CC(=O)N1CCN(c3ccccc3)CC1)C2=O (stereo not given)	none (no result: KCNK9 inh, KCNQ1 act, hERG protect, KCNQ1 block, Kir21 block)
CC(=O)c1cccc(NC(=O)CN2CCc3cc4c(cc3C2C)OCCCO4)c1 (stereo not given)	none | KCNK9 block conf inactive | Kir21 sel inactive | KCNK9 uninduced inactive
CCCCC(C(=O)NC1CCCC1)N(Cc1ccco1)C(=O)Cn1nnc(-c2ccc(F)cc2)n1 (stereo not given)	KCNK9 inh -22, KCNK3 inh -12 | KCNK9 block conf 54% | Kir21 sel inactive | KCNK9 uninduced 37% | KCNK3 inh conf 92 | KCNK3 uninduced inactive
CCOC(=O)c1c(CSC(=N)N)n(-c2ccc(C)cc2)c2cc(Br)c(OC(C)=O)cc12	KCNK9 inh -8.7, KCNQ1 block 6, KCNK3 inh -12, Kir21 block -15 | KCNK9 block conf inactive | Kir21 sel inactive | KCNK9 uninduced inactive | KCNK3 inh conf 129 | KCNK3 uninduced 0.15
O=C1NC(=O)C(=Cc2ccccc2[N+](=O)[O-])S1	none (no result: KCNK9 inh, KCNQ1 act, hERG protect, KCNQ1 block, Kir21 block)
Cc1cccc(C)c1OCC(=O)Nc1cccc(-c2nnc(-c3ccccc3)o2)c1	none
Cn1nc(-c2ccccc2)c(-c2nc(-c3cccc(Cl)c3)no2)c1Cl	KCNK9 inh -9.6, KCNK3 inh -8.8 | KCNK9 block conf 33% | Kir21 sel inactive | KCNK9 uninduced 30% | KCNK3 inh conf 103 | KCNK3 uninduced inactive
c1ccc(N2CCN(c3ncnc4scc(-c5cccs5)c34)CC2)cc1	KCNK9 inh -13.3, KCNK3 inh -8.88 | KCNK9 block conf 42.5% | Kir21 sel inactive | KCNK9 uninduced 35.5% | KCNK3 inh conf 148.3 | KCNK3 uninduced 0.111
Cc1cnc(C(=O)OC(C(=O)c2c[nH]c3ccccc23)c2ccccc2)cn1 (stereo not given)	KCNK9 inh -20, KCNK3 inh -11 | KCNK9 block conf 78% | Kir21 sel inactive | KCNK9 uninduced 35% | KCNK3 inh conf 108 | KCNK3 uninduced inactive
COc1ccc(N2CCN(C(=O)CSc3ncnc4scc(-c5ccc(C)cc5)c34)CC2)cc1	none | KCNK9 block conf inactive | Kir21 sel inactive | KCNK9 uninduced inactive
Cc1ccc(O)c(CNc2cccc3cccnc23)c1	KCNK9 inh -9.7 | KCNK9 block conf 60% | Kir21 sel inactive | KCNK9 uninduced 36%
CCOC(=O)c1c(NC(=O)CSc2c[nH]c3ccccc23)sc2c1CCCC2	none | KCNK9 block conf inactive | Kir21 sel inactive | KCNK9 uninduced inactive
Cc1c(C)n(C(=O)CN2CCN(c3ccccc3)CC2)c2ccccc12	KCNK3 inh -10 | KCNK9 block conf inactive | Kir21 sel inactive | KCNK9 uninduced inactive | KCNK3 inh conf 83.0 | KCNK3 uninduced inactive
Oc1oc(-c2ccccc2)nc1C=Nc1cccc2ccccc12	KCNK9 inh -9.91 | KCNK9 block conf inactive | Kir21 sel inactive | KCNK9 uninduced 45.0%
O=C(COC(=O)c1c2c(nc3ccccc13)CCCC2)c1cccs1	KCNK9 inh -10.2, KCNK3 inh -12.1 | KCNK9 block conf 54.0% | Kir21 sel inactive | KCNK9 uninduced inactive | KCNK3 inh conf 138.0 | KCNK3 uninduced 0.118
COc1cccc(C(=O)NC(=S)Nc2ccc3c4c(cccc24)CC3)c1	none | KCNK9 block conf inactive | Kir21 sel inactive | KCNK9 uninduced inactive
Cc1ccc(C)c(NC(=O)c2ccc3c(c2)N(Cc2ccc(F)cc2)C(=O)CS3=O)c1 (stereo not given)	none
O=C(Nc1nc(-c2ccc(Cl)s2)cs1)c1cccs1	KCNK9 inh -9.2, KCNK3 inh -8.9 | KCNK9 block conf inactive | Kir21 sel inactive | KCNK9 uninduced 32% | KCNK3 inh conf 97 | KCNK3 uninduced inactive
CCn1cc(Br)c(C(=O)Nc2ccc(F)c(Cl)c2)n1	KCNK9 inh -12, KCNK3 inh -11.3 | KCNK9 block conf 46.5% | Kir21 sel inactive | KCNK9 uninduced 29.5% | KCNK3 inh conf 103.7 | KCNK3 uninduced inactive
O=C(Nc1cccc([N+](=O)[O-])c1)c1cnccn1	none
C/C(=N\NC(=O)COc1ccc(C)cc1C(C)C)c1cc2ccccc2o1	none | KCNK9 block conf inactive | Kir21 sel inactive | KCNK9 uninduced inactive
